Paper PMC6099226 (Diabetes, Obesity & Metabolism, 2018)

Columns and labels:
Format in all cases: in vivo, human
[1] = Semaglutide exposure: average steady-state concentration; conditions: mean Cavg at steady state
In short: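 Plasma samples were taken 4–5 times per participant, at weeks 4, 8, 16 and 30, plus week 56 except in SUSTAIN 1. Assay was validated LC-MS/MS with LLOQ 0.729 nmol/L; samples below it were excluded. Average steady-state concentration at the randomized once-weekly subcutaneous maintenance dose was derived from individual clearance estimates of a population-PK analysis.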

adults with T2DM [2] = conditions: semaglutide 0.5 and 1.0 mg
adults with T2DM [3] = assay: Exposure-response analysis of elevated serum calcitonin
In short: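 Serum calcitonin was measured by chemiluminescent immunometric assay (range 2.0–2000 pg/mL). Only participants with normal baseline values and post-baseline data were included, without imputation. The proportion with elevated calcitonin at any time until end-of-treatment was plotted with 95% CI against Cavg quantiles, with placebo at zero exposure. A covariate-adjusted exposure-response model was fitted.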

adults with T2DM [4] = assay: Analysis of GI AEs
In short: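 Adults with T2DM from four phase III trials received once-weekly subcutaneous injections, escalated every 4 weeks (0.25, 0.5, 1.0 mg). Nausea reports were counted from baseline to week 30. Proportions were plotted against time by dose, with each dose split into high/low exposure halves by Cavg at the maintenance dose. Logistic regression adjusted for trial, sex, age group, escalation regimen and Japanese race. LOCF and completer sensitivity analyses were run.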

- Semaglutide exposure ([1]; All men, dose 0.5 mg once weekly): 15.0 nmol/L
- Semaglutide exposure ([1]; All men, dose 1.0 mg once weekly): 29.9 nmol/L
- Semaglutide exposure ([1]; All participants, dose 0.5 mg once weekly): 15.3 nmol/L
- Semaglutide exposure ([1]; All participants, dose 1.0 mg once weekly): 30.6 nmol/L
- Semaglutide exposure ([1]; All women, dose 0.5 mg once weekly): 15.9 nmol/L
- Semaglutide exposure ([1]; All women, dose 1.0 mg once weekly): 31.7 nmol/L
- increase from baseline to end‐of‐trial in mean resting pulse rate (adults with T2DM [2]): 2−4 bpm
- proportion of participants with serum calcitonin concentrations above the reference ranges (adults with T2DM [3]; any time after baseline until end‐of‐treatment, 36 of 1395 participants, placebo data included in the analysis): 2.6%
- dependence of elevated calcitonin levels on exposure (adults with T2DM [3]; range of exposures achieved with 0.5 and 1.0 mg, no effect vs placebo): independent of exposure
SMILES: CC[C@H](C)[C@H](NC(=O)[C@H](Cc1ccccc1)NC(=O)[C@H](CCC(=O)O)NC(=O)[C@H](CCCCNC(=O)COCCOCCNC(=O)COCCOCCNC(=O)CC[C@H](NC(=O)CCCCCCCCCCCCCCCCC(=O)O)C(=O)O)NC(=O)[C@H](C)NC(=O)[C@H](C)NC(=O)[C@H](CCC(N)=O)NC(=O)CNC(=O)[C@H](CCC(=O)O)NC(=O)[C@H](CC(C)C)NC(=O)[C@H](Cc1ccc(O)cc1)NC(=O)[C@H](CO)NC(=O)[C@H](CO)NC(=O)[C@@H](NC(=O)[C@H](CC(=O)O)NC(=O)[C@H](CO)NC(=O)[C@@H](NC(=O)[C@H](Cc1ccccc1)NC(=O)[C@@H](NC(=O)CNC(=O)[C@H](CCC(=O)O)NC(=O)C(C)(C)NC(=O)[C@@H](N)Cc1cnc[nH]1)[C@@H](C)O)[C@@H](C)O)C(C)C)C(=O)N[C@@H](C)C(=O)N[C@@H](Cc1c[nH]c2ccccc12)C(=O)N[C@@H](CC(C)C)C(=O)N[C@H](C(=O)N[C@@H](CCCNC(=N)N)C(=O)NCC(=O)N[C@@H](CCCNC(=N)N)C(=O)NCC(=O)O)C(C)C [semaglutide]
- proportion of participants reporting nausea (adults with T2DM [4]; during the first 4 weeks, also for participants with high exposure): < 7%
- concentration of semaglutide estimated to be tolerated without nausea by 95% of participants (adults with T2DM [4]; week 1): < 5 nM
- concentration of semaglutide estimated to be tolerated without nausea by 95% of participants (adults with T2DM [4]; week 30): > 30 nM
